Activity calls are given as the source filed them. The calls are words filed in the database; no cut-off is given here.

The record followed here is ChEMBL document CHEMBL1914325, “Largazole and analogues with modified metal-binding motifs targeting histone deacetylases: synthesis and biological evaluation” (2011).

Assay [1] addresses Histone deacetylase 1 (Homo sapiens) (UniProt Q13547). As to the kind of experiment: Inhibition of HDAC1 in human HCT116 cells assessed as increase in histone H3 acetylation at 10 nM after 24 hrs by Western blot analysis. It counts as cell-based. To be noted: HCT-116. Put shortly: (§1)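 HCT116 cells treated 24 h with 10 nM, 100 nM or 1 µM compound, with DMSO as vehicle control. Acetylation of histone or α-tubulin was measured by Western blot of whole-cell lysates, detected with infrared dye-conjugated secondary antibodies and infrared scanning.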
(In general: A western blot detects proteins with antibodies after separation by electrophoresis.)

The target is the same in assay [2]. As to the kind of experiment: Inhibition of HDAC1 in human HCT116 cells assessed as increase in histone H3 acetylation at 1 uM after 24 hrs by Western blot analysis. Conditions: HCT-116. It counts as cell-based. The method in brief: as §1
Assay [3] concerns the target T1, Protein deacetylase HDAC6 (Homo sapiens) (UniProt Q9UBN7).
T1 sequence (whole entry): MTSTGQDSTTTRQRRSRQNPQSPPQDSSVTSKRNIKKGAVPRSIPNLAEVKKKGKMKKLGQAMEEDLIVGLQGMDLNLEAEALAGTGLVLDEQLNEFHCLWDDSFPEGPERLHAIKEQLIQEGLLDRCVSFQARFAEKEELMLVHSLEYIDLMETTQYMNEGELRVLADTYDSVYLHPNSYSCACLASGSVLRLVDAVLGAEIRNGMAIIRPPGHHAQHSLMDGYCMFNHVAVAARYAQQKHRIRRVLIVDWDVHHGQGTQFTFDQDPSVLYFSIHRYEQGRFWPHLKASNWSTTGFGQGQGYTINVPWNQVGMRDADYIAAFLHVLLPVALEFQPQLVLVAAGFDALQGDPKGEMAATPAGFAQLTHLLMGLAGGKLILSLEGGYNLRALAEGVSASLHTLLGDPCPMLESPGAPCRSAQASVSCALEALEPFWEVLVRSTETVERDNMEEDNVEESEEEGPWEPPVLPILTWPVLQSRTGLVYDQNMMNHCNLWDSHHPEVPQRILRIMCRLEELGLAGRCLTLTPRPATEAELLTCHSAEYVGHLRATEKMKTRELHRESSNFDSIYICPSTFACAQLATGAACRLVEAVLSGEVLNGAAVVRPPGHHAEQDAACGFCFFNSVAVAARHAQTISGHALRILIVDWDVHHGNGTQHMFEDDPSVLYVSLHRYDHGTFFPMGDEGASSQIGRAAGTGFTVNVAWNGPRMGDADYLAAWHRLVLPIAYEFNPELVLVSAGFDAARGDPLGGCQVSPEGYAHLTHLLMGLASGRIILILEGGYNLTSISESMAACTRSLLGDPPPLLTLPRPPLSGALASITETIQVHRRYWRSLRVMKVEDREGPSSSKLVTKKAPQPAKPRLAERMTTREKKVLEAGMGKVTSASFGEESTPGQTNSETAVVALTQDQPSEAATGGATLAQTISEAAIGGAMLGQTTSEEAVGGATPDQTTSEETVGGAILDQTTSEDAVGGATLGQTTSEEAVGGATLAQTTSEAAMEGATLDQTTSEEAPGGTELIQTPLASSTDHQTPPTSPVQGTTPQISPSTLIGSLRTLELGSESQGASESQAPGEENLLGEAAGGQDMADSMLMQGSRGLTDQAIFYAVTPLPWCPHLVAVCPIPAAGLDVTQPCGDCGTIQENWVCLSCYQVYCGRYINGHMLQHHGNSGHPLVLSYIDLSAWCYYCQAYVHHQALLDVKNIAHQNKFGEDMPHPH
As to the kind of experiment: Inhibition of HDAC6 in human HCT116 cells assessed as increase in alpha tubulin acetylation at 0.01 to 1 uM after 24 hrs by Western blot analysis. It counts as cell-based. Conditions: HCT-116. The method in brief: as §1

Assay [4] concerns HCT-116. As to the kind of experiment: Growth inhibition of human HCT116 cells at 5 uM after 96 hrs by MTS assay. The format is functional, cell-based. Put shortly: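 HCT116 cells seeded at 3 × 10^4 cells/well in quadruplicate and left to attach overnight. Medium was replaced with fresh medium containing compound at 10 nM, 100 nM, 1 µM or 5 µM, then incubated 96 h at 37 °C in 5% CO2. MTS reagent was added for 1.5 h at 37 °C and absorbance read at 490 nm.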

The target in assay [5] is Histone deacetylase 1 (Homo sapiens) (UniProt Q13547). As to the kind of experiment: Inhibition of recombinant HDAC1 at 1 uM after 1 hr by fluorimetric assay. Put shortly: (§2)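 Fluor de Lys fluorimetric deacetylase assay run per the kit protocol. Inhibitor, enzyme and substrate were incubated 1 h, then developer was added and incubated before reading. Recombinant HDAC1 or HDAC6 was tested at 1 µM inhibitor; HeLa nuclear extract served as the class 1/2 HDAC source. Analogue + substrate + developer was the signal control. Three experiments, each in triplicate; SD of triplicates.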
Histone deacetylase 1 (Homo sapiens), sequence (Q13547 whole entry): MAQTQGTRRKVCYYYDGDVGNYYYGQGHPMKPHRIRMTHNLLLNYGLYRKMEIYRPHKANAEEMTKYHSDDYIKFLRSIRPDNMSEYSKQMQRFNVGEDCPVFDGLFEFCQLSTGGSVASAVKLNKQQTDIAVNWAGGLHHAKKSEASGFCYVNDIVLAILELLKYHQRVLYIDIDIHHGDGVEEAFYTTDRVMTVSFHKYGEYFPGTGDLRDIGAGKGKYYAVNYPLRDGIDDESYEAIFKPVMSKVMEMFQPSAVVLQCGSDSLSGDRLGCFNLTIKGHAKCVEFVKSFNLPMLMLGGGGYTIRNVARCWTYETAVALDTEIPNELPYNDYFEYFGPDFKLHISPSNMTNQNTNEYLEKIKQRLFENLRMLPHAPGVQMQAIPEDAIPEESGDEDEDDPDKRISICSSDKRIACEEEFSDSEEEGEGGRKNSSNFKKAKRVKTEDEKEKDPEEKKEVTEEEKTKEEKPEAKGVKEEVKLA

The target is the same in assay [6]. As to the kind of experiment: Inhibition of HDAC1 from human HeLa nuclear extract after 1 hr by fluorimetric assay. The method in brief:
as §2

The target in assay [7] is T1, Protein deacetylase HDAC6 (Homo sapiens). The experiment in a line: Inhibition of recombinant HDAC6 at 1 uM after 1 hr by fluorimetric assay. Put shortly:
as §2

Assay [8] shares this target. As to the kind of experiment: Inhibition of recombinant human HDAC6 after 1 hr by fluorimetric assay.
In assay [9] the test system is HCT-116. The experiment in a line: Growth inhibition of human HCT116 cells after 96 hrs by MTS assay. It counts as functional. To be noted: HCT-116, 96 h. Put shortly:
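HCT116 cells seeded at 3 × 10^4 cells/well in quadruplicate and allowed to attach overnight. Medium then replaced with fresh medium containing compound (10 nM, 100 nM, 1 µM, 5 µM). Cells incubated 96 h at 37 °C, 5% CO2. MTS reagent (CellTiter 96 One Solution) added for 1.5 h at 37 °C, then absorbance read at 490 nm. GI50 estimated from the growth curves.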

The target of assay [10] is Histone deacetylase 1 (Homo sapiens) (UniProt Q13547). Conditions: HCT-116, 100 nM.

As usually defined, the inhibition is how much of the control response was suppressed. Take `CC(C)[C@@H]1NC(=O)[C@]2(C)CSC(=N2)c2csc(n2)CNC(=O)C[C@@H](/C=C/CCSCc2cccs2)OC1=O`: the inhibition entry in assay [1] and in assay [3] was “inactive” in each case. The inhibition entry in assay [2], in assay [6] and in assay [8] was “Active” throughout. In addition, the “growth inhibition (GI)” value in [4] is “Active”. Moreover, the inhibition in [5] worked out at 80%; in [7], 50%.

As a reminder, the GI50 is the concentration that inhibits growth by half. High values mean less potent growth inhibition, low ones more potent growth inhibition. Regarding `CCCCCCCC(=O)SCC/C=C/[C@@H]1CC(=O)NCc2nc(cs2)C2=N[C@@](C)(CS2)C(=O)N[C@@H](C(C)C)C(=O)O1` [LARGAZOLE], the inhibition entry in assay [1] and in assay [3] was “inactive” in each case. The same compound returned a GI50 in [9] of 10 nM. Also, the inhibition result in [5], in assay [6], in assay [10] and in assay [8] was “Active” throughout. Moreover, in assay [7], the inhibition was 50%.

Turning to `CC(C)[C@@H]1NC(=O)[C@]2(C)CSC(=N2)c2csc(n2)CNC(=O)C[C@@H](/C=C/CCSCc2ccccn2)OC1=O`, the inhibition entry in [1] and in assay [3] was “inactive” each time. The inhibition entry in assay [2], in assay [6] and in assay [8] was “Active” throughout. The GI50 in assay [9] worked out at 1000 nM. In addition, the inhibition in [5] worked out at 80%; in assay [7], 50%.

Consider `CC(C)[C@@H]1NC(=O)[C@]2(C)CSC(=N2)c2csc(n2)CNC(=O)C[C@@H](/C=C/CCSCc2ccccc2O)OC1=O`, for which the inhibition result in assay [1] and in assay [3] was “inactive” in each case. In addition, in assay [4], the “growth inhibition (GI)” value is “Active”. In addition, the inhibition in assay [5] turned out to be 30%; in assay [7], 50%. The inhibition entry in [6] and in [8] was “Active” in each case.
